XBP1 UPR activ: adaptive UPR (XBP1) activation | CHO-XBP1 luciferase reporter, IRE1-XBP1 UPR activation, luminescence; percent of tunicamycin response, DMSO as zero | activation, % at 20 µM | actives 0.33% (n = 330,000);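 active = versus positive control, 20 µM dose yields 30% or more activation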
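Signal: luciferase luminescence; Assay system: CHO-XBP1 luciferase reporter cells; Amount: one thousand reporter cells per well; Dosing: 20 µM single concentration, DMSO 1%; Benchmarks: high control tunicamycin 10 µg/mL final, low control DMSO vehicle only; Schedule: 6 h compound exposure at 37 °C, 5% CO2; Evaluation: percent activation relative to tunicamycin reference.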
CHOP inhibitor: blocks CHOP induction under ER stress; AID 2732; CHO-K1 CHOP-promoter luciferase, tunicamycin-induced, 15-18 h; inhibition, % at 10 µM; actives 3.8% (n = 220,000);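 active = compounds that reduced the stress-induced luciferase reporter signal by more than about 70% of percent inhibition, limit read from the data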
CHOP UPR activ: activators of apoptotic arm of unfolded protein response (CHOP) | CHO-CHOP luciferase reporter, UPR activation, luminescence; percent of tunicamycin response over DMSO baseline | activation, % at 10 µM | AID 449763 | actives 0.34% (n = 330,000);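 active = at 10 µM dose, activation of 40% or more, normalized to positive control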
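assay system = CHO CHOP reporter cells | amount = 500 CHO-CHOP cells per well | buffer or medium = F12 with 10% FBS | incubation = 16-18 h cell attachment, then 6 h compound exposure, 37 °C | detection = luminescence read with Steady-Glo | read-out = percent activation relative to tunicamycin control | controls = tunicamycin high control, DMSO low control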
FXN GAA850 act: increases GAA850 frataxin promoter reporter activity. HEK293 lucGAA850 FXN promoter luciferase reporter, 24 h; percent of 10 µM SAHA response. activation, % at 6 µM. actives 0.56% (n = 360,000). AID 540364;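 active = activation above the average of all compounds screened plus 3 SD, cutoff fixed separately per campaign, cut at about 7.5% in these data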
GAA30 counter: counter-screen for GAA850 frataxin promoter activators: GAA30 promoter activation. actives 66% (n = 1,900). activation, % at 6 µM. shares compounds with FXN GAA850 act. HEK293 lucGAA30 FXN promoter luciferase, 24 h; DMSO = 0%, 5 µM ipriflavone = 100%. AID 588350;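 active = mean activation above the mean of solvent-only control wells plus 3 SD, cut at about 22% in these data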;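 also: counterscreen of GAA850 promoter hits where activity marks nonselective or luminescence artifacts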
GAA850 confirm: confirmation of GAA850 frataxin (FXN) promoter activators. HEK293 lucGAA850 FXN promoter luciferase reporter, 24 h; 100% = activation by SAHA. activation, % at 6 µM. actives 86% (n = 1,900). shares compounds with FXN GAA850 act. AID 588351;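 active = mean activation above a set limit taken from the primary screen, cut at about 8% in these data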
A number is an active result; n = inactive; x = no result shown; ! = a repeat was not active. This excerpt belongs to a sample that is enriched for hits.

SMILES	XBP1 UPR activ	CHOP inhibitor	CHOP UPR activ	FXN GAA850 act	GAA30 counter	GAA850 confirm
Cn1cnc2cc(NC(=O)c3ccc(Cl)cc3)ccc21	n	n	n	9.3	95	42
O=c1c2ccccc2sc2ccc(NCCCN3CCOCC3)cc12	n	x	n	n	x	x
COc1ccc(C2=NN(c3ccc(C(=O)O)cc3)C(c3ccc(OC)c(OC)c3)C2)cc1 (configuration not stated)	n	x	n	11	31	19
CCn1cc(/C=C/C(=O)c2ccc(O)cc2)c(C)n1	n	n	n	8.7	102	24
CCc1cc2c(=O)c(-c3ccc(F)cc3)c(C)oc2cc1OCC(=O)O	n	n	n	n	x	x
CCOC(=O)C1=C(C)NC2=C(C(=O)CCC2)C1c1cn(Cc2ccc(Cl)cc2Cl)nc1-c1ccccc1 (configuration not stated)	n	n	n	12.9	22.2	7.8
Cc1ccc(-c2nc(CSCC(=O)N3CCN(C(=O)c4ccco4)CC3)c(C)o2)cc1	n	n	n	n	x	x
Cc1cccc(CCNC(=O)c2cccc(NC3=NC4CS(=O)(=O)CC4S3)c2)c1 (configuration not stated)	n	x	n	16	n	n
CC(=O)Oc1ccc(C(=O)Cc2ccccn2)c(O)c1	n	n	n	11	23	12
CCc1ccc(/C=N/Nc2ncnc3nc[nH]c23)cc1	n	n	n	11	132	54
COc1ccc(Cn2c(C3CCCCC3)nc3c(c(=O)c4ccccc4n3C)c2=O)cc1	n	n	n	x	x	x
CC1(C)OCC(N)(CO)CO1	x	x	x	n	x	x
CCn1c(=O)c(C(=O)Nc2ccccc2)c(O)c2ccccc21	n	x	n	n	x	x
N#C/C(=C\c1cccs1)C(=O)Nc1ccccn1	n	n	n	8.9	106	34
O=C(NCC1CC1)C1Cc2c(-c3ccc4c(c3)OCO4)ccnc2O1 (configuration not stated)	x	x	x	n	x	x
CC1Cc2ccccc2N1C(=O)Cn1nnc(-c2ccccc2NC(=O)C2CCC2)n1 (configuration not stated)	n	n	n	n	x	x
CCOc1ccc(CCN2C(=O)C(=O)N([C@H](CCCN(C)Cc3ccccc3)CNCc3ccccc3)C[C@@H]2C(C)C)cc1	n	n	n	x	x	x
COc1ccc(/C=N\NC(=O)c2sccc2C)cc1Cn1nc(C)cc1C	n	x	n	8.1	42	22
CCCn1c(SCCc2ccccc2)nc2c1c(=O)[nH]c(=O)n2C	n	n	n	n	x	x
Cc1ccc2oc(-c3cccc(NC(=O)c4ccccn4)c3)nc2c1	x	x	x	n	x	x
CCCCNC(=O)C1(C)CCN1C(=O)c1cc(F)ccc1C (configuration not stated)	x	x	x	n	x	x
C/C(=N\NC(=O)c1ccccc1)c1ccc(N2CCCCC2)cc1	n	n	n	8.0	98.3	33.7
CCC(=O)N1CCC1(C)C(=O)NCc1ccc(SC)cc1 (configuration not stated)	x	x	x	n	x	x
COc1ccc(C(=O)Nc2nc3ccccc3s2)cc1OC	n	n	n	11	116	29
COc1ccc(-c2cc(-c3ccc(OC)cc3)c(C#N)c(SC)n2)cc1	n	n	n	n	x	x
SMILES	XBP1 UPR activ	CHOP inhibitor	CHOP UPR activ	FXN GAA850 act	GAA30 counter	GAA850 confirm
O=C(Nc1ncc(Cc2cccc(Cl)c2)s1)C1CCCO1 (configuration not stated)	n	n	n	8.2	87	28
CCOc1ccc2nc(SCC(=O)NCc3ccco3)sc2c1	n	n	n	n	x	x
CSc1ccc(CNC(=O)C2(C)CCCN(C(C)C)C2)cc1 (configuration not stated)	x	x	x	n	x	x
CCOC(=O)CS(=O)(=O)c1nc(-c2ccc(F)cc2)cc(C(F)(F)F)n1	n	x	n	21	n	n
O=C(O)c1cn(-c2ccccc2)nc1-c1ccncc1	n	n	n	n	x	x
CCOC(=O)C1CCCN(C(=O)c2ccc(SC(F)(F)F)cc2)CC1 (configuration not stated)	x	x	x	n	x	x
O=C(Cn1ncc(Cl)c(Cl)c1=O)NC1CCCCC1	n	x	n	n	x	x
Cn1c(SCC(=O)NCC2CCCO2)ncc(C(=O)Nc2ccc(F)cc2)c1=O (configuration not stated)	n	x	n	n	x	x
CCCCN(C)c1c(C)nc2ccc(C(=O)NCc3ccc4c(c3)OCO4)cn12	x	x	x	n	x	x
Cc1nn(Cc2ccccc2)c(Cl)c1/C=C/C(=O)OCC(=O)NC(C)C(C)C (configuration not stated)	n	n	n	n	x	x
C=Cc1ccc(CC2(C)C(=O)Nc3ccc(Cl)cc32)cc1 (configuration not stated)	x	x	x	n	x	x
Cc1cc(C)nc(N2N=C(C(C)(C)C)CC2=O)n1	n	n	n	16	n	8.0
COc1ccccc1C(=O)Nc1nsc(-c2ccccc2)n1	n	n	n	9.3	104	31
O=C(O)c1ccc(COc2ccc3c4c(c(=O)oc3c2)CCC4)o1	n	n	n	n	x	x
Nn1nnc2ccccc21	n	n	n	19.9	46.4	15.8
Cc1cc(NC(=O)CCCS(=O)(=O)c2nc(-c3cccs3)cc(C(F)(F)F)n2)no1	n	x	n	9.6	n	n
Oc1cc(NCc2cccnc2)ccc1-c1nc2ccccc2o1	n	n	n	11	81	44
COc1cccc(-n2cnc3sc(C)c(C)c3c2=O)c1	n	n	n	9.3	59.3	23.7
CC(OC(=O)[C@@H](NS(=O)(=O)c1ccccc1)C(C)C)C(=O)c1c(N)n(C)c(=O)n(C)c1=O (some centres not stated)	x	x	x	n	x	x
Cn1c(=O)oc2cc(S(=O)(=O)N3CCC(C(=O)NCCc4ccccc4)CC3)ccc21	n	n	n	n	x	x
CCN(Cc1ccc(OC)c(F)c1)C(=O)c1cc2ccccc2o1	n	x	n	8.5	34	17
COc1cccc(NC(=O)c2nc(S(C)(=O)=O)ncc2Cl)c1	n	x	n	50	69	27
COc1cccc2sc(N(C)c3ccccc3)nc12	n	n	n	7.7	106.6	30.9
CCOC(=O)c1ccc(N2Cc3ccccc3C2=NC(=O)c2cccs2)cc1	x	n	x	9.3	52.5	22.6
COc1cccc(/C=C/C(=O)N2CCN(S(=O)(=O)c3ccccc3)CC2)c1	x	x	x	n	x	x
